Converted amounts (≈) assume the structure as drawn.
system: Bacteroides caccae; assay: Antimicrobial activity against Bacteroides caccae after 48 hrs by agar dilution method; format: functional
Outline: (§1)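 MICs on clinical anaerobe isolates by the CLSI agar dilution method. Inoculum of 10^5 CFU applied with a Steers replicator. Plates incubated 48 h at 37°C in an anaerobic chamber.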

Row | Compound | MIC50 | MIC90
1 | CO[C@@]1(NC(=O)C2SC(=C(C(N)=O)C(=O)O)S2)C(=O)N2C(C(=O)O)=C(CSc3nnnn3C)CS[C@@H]21 (some centres undefined) [CEFOTETAN] | > 128 µg/mL | > 128 µg/mL

system: Parabacteroides distasonis; assay: Antimicrobial activity against Bacteroides distasonis after 48 hrs by agar dilution method; format: functional; outline: as §1

Row | Compound | MIC50 | MIC90
2 | CO[C@@]1(NC(=O)C2SC(=C(C(N)=O)C(=O)O)S2)C(=O)N2C(C(=O)O)=C(CSc3nnnn3C)CS[C@@H]21 (some centres undefined) [CEFOTETAN] | > 128 µg/mL | > 128 µg/mL

system: Phocaeicola vulgatus; assay: Antimicrobial activity against Bacteroides vulgatus after 48 hrs by agar dilution method; format: functional; outline: as §1

Row | Compound | MIC50 | MIC90
3 | CO[C@@]1(NC(=O)C2SC(=C(C(N)=O)C(=O)O)S2)C(=O)N2C(C(=O)O)=C(CSc3nnnn3C)CS[C@@H]21 (some centres undefined) [CEFOTETAN] | > 128 µg/mL | > 128 µg/mL

system: Bacteroides ovatus; assay: Antimicrobial activity against Bacteroides ovatus after 48 hrs by agar dilution method; format: functional; outline: as §1

Row | Compound | MIC50 | MIC90
4 | CO[C@@]1(NC(=O)C2SC(=C(C(N)=O)C(=O)O)S2)C(=O)N2C(C(=O)O)=C(CSc3nnnn3C)CS[C@@H]21 (some centres undefined) [CEFOTETAN] | > 128 µg/mL | > 128 µg/mL

system: Bacteroides fragilis; assay: Antimicrobial activity against Bacteroides fragilis assessed as percent resistant isolates after 48 hrs by agar dilution method; format: functional
Outline: (§2)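 CLSI agar dilution on recent Korean clinical anaerobe isolates. Inoculum 10^5 CFU per spot by replicator. Plates incubated in an anaerobic chamber at 37°C for 48 h. For piperacillin plus tazobactam, tazobactam was held constant at 4 μg/ml. Resistance and susceptibility rates derived from MICs.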

Row | Compound | Activity
5 | CO[C@@]1(NC(=O)C2SC(=C(C(N)=O)C(=O)O)S2)C(=O)N2C(C(=O)O)=C(CSc3nnnn3C)CS[C@@H]21 (some centres undefined) [CEFOTETAN] | 14%

system: Bacteroides thetaiotaomicron; assay: Antimicrobial activity against Bacteroides thetaiotaomicron assessed as percent susceptible isolates after 48 hrs by agar dilution method; format: functional

Row | Compound | Activity
6 | CO[C@@]1(NC(=O)C2SC(=C(C(N)=O)C(=O)O)S2)C(=O)N2C(C(=O)O)=C(CSc3nnnn3C)CS[C@@H]21 (some centres undefined) [CEFOTETAN] | 89%

system: Bacteroides caccae; assay: Antimicrobial activity against Bacteroides caccae assessed as percent susceptible isolates after 48 hrs by agar dilution method; format: functional

Row | Compound | Activity
7 | CO[C@@]1(NC(=O)C2SC(=C(C(N)=O)C(=O)O)S2)C(=O)N2C(C(=O)O)=C(CSc3nnnn3C)CS[C@@H]21 (some centres undefined) [CEFOTETAN] | 89%

system: Phocaeicola vulgatus; assay: Antimicrobial activity against Bacteroides vulgatus assessed as percent susceptible isolates after 48 hrs by agar dilution method; format: functional

Row | Compound | Activity
8 | CO[C@@]1(NC(=O)C2SC(=C(C(N)=O)C(=O)O)S2)C(=O)N2C(C(=O)O)=C(CSc3nnnn3C)CS[C@@H]21 (some centres undefined) [CEFOTETAN] | 89%

system: Prevotella intermedia; assay: Antimicrobial activity against Prevotella intermedia after 48 hrs by agar dilution method; format: functional
Outline: (§3)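 CLSI agar dilution (M11-A7); inoculum 10^5 CFU applied by replicator; plates incubated anaerobically 48 h at 37°C. For piperacillin-tazobactam, tazobactam held constant at 4 μg/ml.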

Row | Compound | MIC50 | MIC90
9 | CO[C@@]1(NC(=O)C2SC(=C(C(N)=O)C(=O)O)S2)C(=O)N2C(C(=O)O)=C(CSc3nnnn3C)CS[C@@H]21 (some centres undefined) [CEFOTETAN] | 2 µg/mL (≈ 3.47 µM) | 16 µg/mL (≈ 27.8 µM)

system: Prevotella bivia; assay: Antimicrobial activity against Prevotella bivia after 48 hrs by agar dilution method; format: functional; outline: as §3

Row | Compound | MIC50 | MIC90
10 | CO[C@@]1(NC(=O)C2SC(=C(C(N)=O)C(=O)O)S2)C(=O)N2C(C(=O)O)=C(CSc3nnnn3C)CS[C@@H]21 (some centres undefined) [CEFOTETAN] | 4 µg/mL (≈ 6.95 µM) | 64 µg/mL (≈ 111 µM)

system: Prevotella intermedia; assay: Antimicrobial activity against Prevotella intermedia assessed as percent susceptible isolates after 48 hrs by agar dilution method; format: functional; outline: as §3

Row | Compound | Activity
11 | CO[C@@]1(NC(=O)C2SC(=C(C(N)=O)C(=O)O)S2)C(=O)N2C(C(=O)O)=C(CSc3nnnn3C)CS[C@@H]21 (some centres undefined) [CEFOTETAN] | 100%

system: Prevotella bivia; assay: Antimicrobial activity against Prevotella bivia assessed as percent susceptible isolates after 48 hrs by agar dilution method; format: functional; outline: as §3

Row | Compound | Activity
12 | CO[C@@]1(NC(=O)C2SC(=C(C(N)=O)C(=O)O)S2)C(=O)N2C(C(=O)O)=C(CSc3nnnn3C)CS[C@@H]21 (some centres undefined) [CEFOTETAN] | 72%

system: Prevotella buccae; assay: Antimicrobial activity against Prevotella buccae assessed as percent susceptible isolates after 48 hrs by agar dilution method; format: functional, Segatella buccae; outline: as §3

Row | Compound | Activity
13 | CO[C@@]1(NC(=O)C2SC(=C(C(N)=O)C(=O)O)S2)C(=O)N2C(C(=O)O)=C(CSc3nnnn3C)CS[C@@H]21 (some centres undefined) [CEFOTETAN] | 72%

system: Hoylesella oralis; assay: Antimicrobial activity against Prevotella oralis assessed as percent resistant isolates after 48 hrs by agar dilution method; format: functional; outline: as §2

Row | Compound | Activity
14 | CO[C@@]1(NC(=O)C2SC(=C(C(N)=O)C(=O)O)S2)C(=O)N2C(C(=O)O)=C(CSc3nnnn3C)CS[C@@H]21 (some centres undefined) [CEFOTETAN] | 17%

system: Fusobacterium mortiferum; assay: Antimicrobial activity against Fusobacterium mortiferum after 48 hrs by agar dilution method; format: functional; outline: as §3

Row | Compound | MIC
15 | CO[C@@]1(NC(=O)C2SC(=C(C(N)=O)C(=O)O)S2)C(=O)N2C(C(=O)O)=C(CSc3nnnn3C)CS[C@@H]21 (some centres undefined) [CEFOTETAN] | 0.06 µg/mL (≈ 0.104 µM)

system: Parvimonas micra; assay: Antimicrobial activity against Peptostreptococcus micros assessed as percent susceptible isolates after 48 hrs by agar dilution method; format: functional; outline: as §2

Row | Compound | Activity
16 | CO[C@@]1(NC(=O)C2SC(=C(C(N)=O)C(=O)O)S2)C(=O)N2C(C(=O)O)=C(CSc3nnnn3C)CS[C@@H]21 (some centres undefined) [CEFOTETAN] | 31%

system: Peptoniphilus asaccharolyticus; assay: Antimicrobial activity against Peptoniphilus asaccharolyticus after 48 hrs by agar dilution method; format: functional; outline: as §3

Row | Compound | MIC50 | MIC90
17 | CO[C@@]1(NC(=O)C2SC(=C(C(N)=O)C(=O)O)S2)C(=O)N2C(C(=O)O)=C(CSc3nnnn3C)CS[C@@H]21 (some centres undefined) [CEFOTETAN] | 0.25 µg/mL (≈ 0.434 µM) | 1 µg/mL (≈ 1.74 µM)

system: Finegoldia magna; assay: Antimicrobial activity against Finegoldia magna after 48 hrs by agar dilution method; format: functional; outline: as §3

Row | Compound | MIC50 | MIC90
18 | CO[C@@]1(NC(=O)C2SC(=C(C(N)=O)C(=O)O)S2)C(=O)N2C(C(=O)O)=C(CSc3nnnn3C)CS[C@@H]21 (some centres undefined) [CEFOTETAN] | 1 µg/mL (≈ 1.74 µM) | 2 µg/mL (≈ 3.47 µM)

system: Clostridium perfringens; assay: Antimicrobial activity against Clostridium perfringens after 48 hrs by agar dilution method; format: functional

Row | Compound | MIC50 | MIC90
19 | CO[C@@]1(NC(=O)C2SC(=C(C(N)=O)C(=O)O)S2)C(=O)N2C(C(=O)O)=C(CSc3nnnn3C)CS[C@@H]21 (some centres undefined) [CEFOTETAN] | 0.25 µg/mL (≈ 0.434 µM) | 1 µg/mL (≈ 1.74 µM)

system: Clostridium perfringens; assay: Antimicrobial activity against Clostridium perfringens assessed as percent susceptible isolates after 48 hrs by agar dilution method; format: functional

Row | Compound | Activity
20 | CO[C@@]1(NC(=O)C2SC(=C(C(N)=O)C(=O)O)S2)C(=O)N2C(C(=O)O)=C(CSc3nnnn3C)CS[C@@H]21 (some centres undefined) [CEFOTETAN] | 100%

system: Clostridioides difficile; assay: Antimicrobial activity against Clostridium difficile after 48 hrs by agar dilution method; format: functional

Row | Compound | MIC | MIC50 | MIC90
21 | CO[C@@]1(NC(=O)C2SC(=C(C(N)=O)C(=O)O)S2)C(=O)N2C(C(=O)O)=C(CSc3nnnn3C)CS[C@@H]21 (some centres undefined) [CEFOTETAN] | 8 µg/mL (≈ 13.9 µM) | 8 µg/mL (≈ 13.9 µM) | 128 µg/mL (≈ 222 µM)

system: Actinomyces israelii; assay: Antimicrobial activity against Actinomyces israelii after 48 hrs by agar dilution method; format: functional; outline: as §1

Row | Compound | MIC50 | MIC90
22 | CO[C@@]1(NC(=O)C2SC(=C(C(N)=O)C(=O)O)S2)C(=O)N2C(C(=O)O)=C(CSc3nnnn3C)CS[C@@H]21 (some centres undefined) [CEFOTETAN] | 4 µg/mL (≈ 6.95 µM) | 64 µg/mL (≈ 111 µM)

system: Schaalia meyeri; assay: Antimicrobial activity against Actinomyces meyeri after 48 hrs by agar dilution method; format: functional; outline: as §1

Row | Compound | MIC50 | MIC90
23 | CO[C@@]1(NC(=O)C2SC(=C(C(N)=O)C(=O)O)S2)C(=O)N2C(C(=O)O)=C(CSc3nnnn3C)CS[C@@H]21 (some centres undefined) [CEFOTETAN] | 4 µg/mL (≈ 6.95 µM) | 64 µg/mL (≈ 111 µM)

system: Schaalia meyeri; assay: Antimicrobial activity against Actinomyces meyeri assessed as percent resistant isolates after 48 hrs by agar dilution method; format: functional; outline: as §2

Row | Compound | Activity
24 | CO[C@@]1(NC(=O)C2SC(=C(C(N)=O)C(=O)O)S2)C(=O)N2C(C(=O)O)=C(CSc3nnnn3C)CS[C@@H]21 (some centres undefined) [CEFOTETAN] | 15%

system: Actinomyces naeslundii; assay: Antimicrobial activity against Actinomyces naeslundii assessed as percent resistant isolates after 48 hrs by agar dilution method; format: functional; outline: as §2

Row | Compound | Activity
25 | CO[C@@]1(NC(=O)C2SC(=C(C(N)=O)C(=O)O)S2)C(=O)N2C(C(=O)O)=C(CSc3nnnn3C)CS[C@@H]21 (some centres undefined) [CEFOTETAN] | 15%

system: Bifidobacterium adolescentis; assay: Antimicrobial activity against Bifidobacterium adolescentis after 48 hrs by agar dilution method; format: functional; outline: as §1

Row | Compound | MIC50 | MIC90
26 | CO[C@@]1(NC(=O)C2SC(=C(C(N)=O)C(=O)O)S2)C(=O)N2C(C(=O)O)=C(CSc3nnnn3C)CS[C@@H]21 (some centres undefined) [CEFOTETAN] | 4 µg/mL (≈ 6.95 µM) | 64 µg/mL (≈ 111 µM)

system: Eggerthella lenta; assay: Antimicrobial activity against Eubacterium lentum assessed as percent susceptible isolates after 48 hrs by agar dilution method; format: functional; outline: as §3

Row | Compound | Activity
27 | CO[C@@]1(NC(=O)C2SC(=C(C(N)=O)C(=O)O)S2)C(=O)N2C(C(=O)O)=C(CSc3nnnn3C)CS[C@@H]21 (some centres undefined) [CEFOTETAN] | 85%

system: Eggerthella lenta; assay: Antimicrobial activity against Eubacterium lentum assessed as percent resistant isolates after 48 hrs by agar dilution method; format: functional; outline: as §2

Row | Compound | Activity
28 | CO[C@@]1(NC(=O)C2SC(=C(C(N)=O)C(=O)O)S2)C(=O)N2C(C(=O)O)=C(CSc3nnnn3C)CS[C@@H]21 (some centres undefined) [CEFOTETAN] | 15%

system: Eubacterium sp.; assay: Antimicrobial activity against Eubacterium sp. after 48 hrs by agar dilution method; format: functional; outline: as §3

Row | Compound | MIC50 | MIC90
29 | CO[C@@]1(NC(=O)C2SC(=C(C(N)=O)C(=O)O)S2)C(=O)N2C(C(=O)O)=C(CSc3nnnn3C)CS[C@@H]21 (some centres undefined) [CEFOTETAN] | 4 µg/mL (≈ 6.95 µM) | 64 µg/mL (≈ 111 µM)

From ChEMBL document CHEMBL1671716, “Antimicrobial susceptibility patterns for recent clinical isolates of anaerobic bacteria in South Korea” (2010)
